MrgX1 allo act = human MrgX1 positive allosteric modulation, primary screen; 310,000 tested, 0.63% active; MrgX1-HEK293, Fluo-4 calcium flux, FDSS; stronger effect = higher value; AID 588675; Q96LB2; B-score at 10 µM;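 active = plate-corrected calcium response at least 3 library SD above typical, normal starting fluorescence, not activating the receptor alone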;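 also: compound read alongside a low EC10 to EC30 dose of BAM8-22 agonist; peak minus trough fluorescence over baseline measured at the second addition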
Target sequence (Q96LB2 whole entry, looked up): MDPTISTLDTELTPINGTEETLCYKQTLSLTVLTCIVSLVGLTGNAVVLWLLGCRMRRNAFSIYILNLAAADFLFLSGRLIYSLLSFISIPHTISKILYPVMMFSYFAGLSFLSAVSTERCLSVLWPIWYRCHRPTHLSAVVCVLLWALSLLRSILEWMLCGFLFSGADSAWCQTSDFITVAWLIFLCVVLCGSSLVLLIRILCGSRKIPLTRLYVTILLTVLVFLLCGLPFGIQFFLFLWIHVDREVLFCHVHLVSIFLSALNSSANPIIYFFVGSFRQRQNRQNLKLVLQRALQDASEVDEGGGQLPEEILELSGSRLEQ
RGS4 block = inhibitors of human RGS4; 310,000 tested, 0.45% active; B-score at 10 µM; HEK293 M3R/RGS4 inducible, Fluo-4 calcium flux; stronger effect = higher value; triggered by carbachol at its EC20; P49798; AID 463165;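 active = B-score, a plate-corrected calcium signal, over three deviations above library mean, with baseline fluorescence within five deviations of library mean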;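 also: RGS4 expression induced by doxycycline in cells with stable M3 receptor; B-score is computed from the integrated fluorescence ratio over baseline after carbachol; higher B-score means a larger calcium signal and so more RGS4 inhibition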
Target sequence (P49798 whole entry, looked up): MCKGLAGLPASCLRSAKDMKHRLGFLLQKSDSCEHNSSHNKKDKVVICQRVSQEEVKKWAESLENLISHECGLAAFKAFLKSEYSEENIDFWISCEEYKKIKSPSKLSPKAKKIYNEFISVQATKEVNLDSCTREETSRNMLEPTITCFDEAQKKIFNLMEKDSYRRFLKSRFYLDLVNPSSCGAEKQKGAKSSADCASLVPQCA
MrgX1 antagonist = blocks BAM8-22 activation of human MrgX1 receptor. MRGX1-HEK293 calcium flux, Fluo-4, BAM8-22 antagonism; stronger effect = lower value. Q96LB2. B-score at 10 µM. 310,000 tested, 1.3% active;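 active = calcium-response B-score plate-corrected more than 3 library SD below zero, starting fluorescence within 5 deviations, no agonist response on first addition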;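 also: peak minus trough fluorescence over baseline after final BAM8-22 challenge near maximal dose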
MrgX1 agonist = agonists of human MrgX1 receptor. MrgX1-HEK293 cells, Fluo-4 calcium fluorescence, agonist mode; stronger effect = higher value. B-score at 10 µM. 310,000 tested, 0.44% active. AID 588627;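 active = calcium response B-score plate-corrected fluorescence ratio at least 3 library SD, with starting fluorescence B-score inside 5 SD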
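Test system: Stable human MrgX1 HEK293 cell line | Schedule: Overnight plating before 1 h dye loading | Read-out basis: Baseline-normalised fluorescence change ratio, B-scored | Detection: Kinetic calcium dye fluorescence, Fluo-4 NW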
RGS4 pot = RGS4 potentiation or activation; HEK293 M3R/inducible RGS4, carbachol calcium flux Fluo4; stronger effect = lower value; B-score at 10 µM; 310,000 tested, 0.92% active;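 active = B-score of the integrated calcium signal more than 4 SD below the library mean, with starting fluorescence not abnormally high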;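 also: negative B-score means reduced calcium response which marks RGS4 activation or potentiation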
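System – HEK293 FlpIn-TREx cells, stable M3R, doxycycline-inducible RGS4 · Reagent – ECmax carbachol challenge · Times – compound preincubation 20 min at room temperature before agonist · Technique – Fluo4 fluorescence kinetic imaging of calcium · Measure – B score of integrated Fluo4 ratio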
MrgX1 antag conf = human MrgX1 receptor antagonism, re-confirmation screen | shares compounds with MrgX1 antagonist | MrgX1-HEK293, BAM8-22 calcium flux, Fluo-4; stronger effect = lower value | remaining BAM8-22 calcium response % of control (stronger effect = lower value), % at 10 µM | 2,300 tested, 19% active | AID 602420;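 active = remaining agonist calcium response no higher than 100% minus 3 SD of agonist-only control wells, with starting fluorescence near control levels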;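 also: agonist BAM8-22 given at a near maximal EC90 to ECmax level; peak minus minimum fluorescence divided by baseline after agonist addition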
HEK293 Ca flux = MrgX1 antagonist counter-screen hit in parental HEK293 cells; Fluo-4 calcium fluorescence, FDSS; 4,000 tested, 2% active; fluorescence ratio F(max-min)/F0 at 10 µM; shares compounds with MrgX1 antagonist; AID 624111;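 active = duplicate-averaged calcium fluorescence ratio at least three times the standard deviation of buffer wells, a nonspecific response in parental cells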
HEK293 Ca counter = MrgX1 allosteric activator counter-screen hit in parental HEK293 cells; shares compounds with MrgX1 antagonist; parental HEK293 calcium flux, Fluo-4 fluorescence ratio; stronger effect = higher value; fluorescence ratio F(max-min)/F0 at 10 µM; 4,000 tested, 0.4% active; AID 624114;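 active = calcium fluorescence ratio, averaged over duplicates, at least 3 SD of the buffer-well ratio, meaning a nonspecific response in receptor-free cells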;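 also: untransfected parental HEK293 lacking MrgX1 used as counterscreen for MrgX1 allosteric activators; fluorescence change taken during the second addition on a kinetic imager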
HEK293 Ca cntr2 = MrgX1 activator counter-screen hit in parental HEK293 cells. shares compounds with MrgX1 antagonist. Fluo-4 calcium fluorescence (FDSS); stronger effect = higher value. fluorescence ratio F(max-min)/F0 at 10 µM. 4,000 tested, 8.7% active. AID 624115;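 active = calcium fluorescence ratio at least three times the spread of buffer wells, meaning a non-specific response in parental cells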
Hits are given with their value; – = inactive; · = not tested or not shown. An excerpt weighted towards active compounds, which were near 3.5% of everything screened.

SMILES	MrgX1 allo act	RGS4 block	MrgX1 antagonist	MrgX1 agonist	RGS4 pot	MrgX1 antag conf	HEK293 Ca flux	HEK293 Ca counter	HEK293 Ca cntr2
O=C(CSc1ncn(-c2ccccc2)n1)Nc1ccc(Br)cn1	–	–	–	–	–	·	·	·	·
COc1ccc(C2NC(C(=O)O)Cc3c2[nH]c2ccccc32)cc1OC (configuration not stated)	–	–	-6.7	–	–	–	–	–	–
CSc1cccc(CN2CCN(Cc3ccccc3)C(CCO)C2)c1 (configuration not stated)	–	–	-5.16	–	–	82.9%	–	–	–
Cc1ccc(CCNC(=O)CCS(=O)(=O)c2ccc(Br)cc2)cc1	–	–	-8.11	–	–	–	–	–	–
Cc1cc(NC(=O)CCS(=O)(=O)c2nc(-c3ccccc3)cc(C(F)(F)F)n2)no1	–	·	–	–	·	·	·	·	·
Cc1cc(NC(=S)Nc2cccnc2)ccc1Br	–	–	-5.2	–	–	86%	–	–	–
c1ccc(Sc2ccccn2)cc1	–	–	–	–	–	·	·	·	·
CCCC1=C(C(=O)OCC)C(c2ccncc2)n2ncnc2N1 (configuration not stated)	–	–	-6.1	–	–	–	–	–	–
CCC(=O)Nc1ccc(Br)cn1	–	–	-5.4	–	–	–	–	–	–
CC(C)CCNC(=O)c1cc(-c2ccncc2)nc2ccc(S(=O)(=O)N3CCOCC3)cc12	–	–	-8.3	–	–	–	–	–	–
CC(C)Oc1ccc(S(=O)(=O)N2CCOCC2)cc1NC(=O)Cc1cccs1	–	–	–	–	–	·	·	·	·
O=C(Nc1ccccc1)Nc1cccc(C(F)(F)F)c1	–	–	-5.2	–	–	84%	–	–	–
O=S(=O)(c1ccc(N2CCOCC2)cc1)N1CCOCC1	–	–	-4.9	–	–	–	–	–	–
CCC(=O)NC(c1cccc([N+](=O)[O-])c1)c1c(OC(C)=O)ccc2ccccc12 (configuration not stated)	–	–	–	–	–	·	·	·	·
CCC(C)c1ccccc1NC(=O)COC(=O)c1ccc2[nH]c3c(c2c1)CCCC3 (configuration not stated)	–	–	-7.4	–	–	–	–	–	–
O=C(O)CC1(CC(=O)Nc2cccc(C(=O)O)c2)CCCC1	–	–	–	–	–	·	·	·	·
COc1cc(NC(=O)CN2C(=O)C(C)N(c3ccc(C)cc3)C2=O)cc(OC)c1 (configuration not stated)	–	–	-6.5	–	–	–	–	–	–
COc1ccc2[nH]c3c(c2c1)CCN1C(=O)N([C@@H](C)C(=O)NCc2ccccc2)C(=O)[C@]31C	–	–	-8.6	–	–	–	–	–	–
O=C(O)c1ccc(Br)c(S(=O)(=O)N2CCCC2)c1	–	–	-5.6	–	–	–	–	–	–
O=C(CC1NCCNC1=O)Nc1cccc([N+](=O)[O-])c1 (configuration not stated)	–	–	–	–	–	·	·	·	·
COc1ccc(/C=C/C(=O)OCC(=O)NCc2ccco2)c(OC)c1	–	–	–	–	–	·	·	·	·
Cc1sc(N(C(=O)CCc2ccccc2)c2ccc(C(=O)O)cc2)nc1-c1ccccc1	–	–	–	–	–	·	·	·	·
Cc1ccc(S(=O)(=O)N(C)C)cc1NC(=S)NC(=O)C12CC3CC(CC(C3)C1)C2	–	–	-6.6	–	–	–	–	–	–
CC(C)(C)NC(=S)Nc1cccc(C(F)(F)F)c1	–	–	-5.2	–	–	–	–	–	–
Nc1cccnc1Sc1cc(Cl)c(Cl)cc1Cl	–	–	-6.5	–	–	–	–	–	–
CC(=O)c1ccc(OCC(=O)NC2CCS(=O)(=O)C2)cc1 (configuration not stated)	–	–	–	–	–	·	·	·	·
